Test results from ChEMBL document CHEMBL4190231, “Anti-Cryptococcus Phenalenones and Cyclic Tetrapeptides from Auxarthron pseudauxarthron” (J Nat Prod, 2017).
≈ marks a conversion by molar mass, not a printed value.

How the values were obtained:
Cryptococcus neoformans = experiment: Antifungal activity against Cryptococcus neoformans H99 after 48 hrs by resazurin assay; type: functional; details: var grubii H99 , read-out: MIC100
Outline: (§1)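 Broth serial dilution MIC per NCCLS, in 96-well plates with YM medium (1% maltose extract, 0.2% yeast extract, 0.4% agar). Compounds were dissolved in DMSO and diluted in medium, with amphotericin B as positive control. Incubation was at 25 °C, read at 24 h for C. albicans and 48 h for C. neoformans. Read-outs were visual, OD and PrestoBlue resazurin. MIC is the lowest concentration giving 100% inhibition versus untreated growth.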

Candida albicans = experiment: Antifungal activity against Candida albicans ATCC 10231 after 24 hrs by resazurin assay; type: functional; details: ATCC 10231, 24 h, read-out: MIC100; outline: as §1
MDA-MB-231 = experiment: Cytotoxicity against human MDA-MB-231 cells by Celltiter-Glo assay; type: functional, cell-based
Outline: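 Viability was measured with CellTiter-Glo reagent added 1:1 to well medium. Plates were kept foil-covered and shaken 2 min at room temperature, paused 2 min, then shaken another 2 min. Luminescence was read on a plate reader.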

MDA-MB-453 = experiment: Cytotoxicity against human MDA-MB-453 cells by Celltiter-Glo assay; type: functional, cell-based

| Structure (SMILES) | MIC (Cryptococcus neoformans) [µg/mL] | MIC (Candida albicans) [µg/mL] | IC50 (MDA-MB-231) [µM] | IC50 (MDA-MB-453) [µM] |
| --- | --- | --- | --- | --- |
| CCC(=O)C(C)C1(O)C(=O)c2c(O)cc(C)c3c(OC)cc(O)c(c23)C1=O (configuration not stated) | 6.4 (≈ 17.2 µM) | 6.4 (≈ 17.2 µM) | > 20 | > 20 |
| COc1cc(O)c2c3c(c(O)cc(C)c13)C1=C(C)C(=O)CC1(O)C2=O (configuration not stated) | 25.6 (≈ 75.2 µM) | 51.2 (≈ 150 µM) | > 20 | > 20 |
| C[C@@H]1[C@H](O)[C@@H](C)/C=C/C=C/C=C/C=C/C=C/C=C/C=C/[C@H](O[C@@H]2O[C@H](C)[C@@H](O)[C@H](N)[C@@H]2O)C[C@@H]2O[C@](O)(C[C@@H](O)C[C@@H](O)[C@H](O)CC[C@@H](O)C[C@@H](O)CC(=O)O[C@H]1C)C[C@H](O)[C@H]2C(=O)O [AMPHOTERICIN B] | 0.8 (≈ 0.866 µM) | 0.8 (≈ 0.866 µM) |  |  |
| COc1cc(O)c2c3c(c(O)cc(C)c13)C(=O)C(O)(C(C)C(C)=O)C2=O (configuration not stated) | 3.2 (≈ 8.93 µM) | 3.2 (≈ 8.93 µM) | > 20 | > 20 |
| CCC(=O)CC1(O)C(=O)c2c(O)cc(C)c3c(OC)cc(O)c(c23)C1=O (configuration not stated) | 12.8 (≈ 35.7 µM) | 25.6 (≈ 71.4 µM) | > 20 | > 20 |
| COc1cc(O)c2c3c(c(O)cc(C)c13)C(=O)C(O)(CC(C)=O)C2=O (configuration not stated) | 51.2 (≈ 149 µM) | 51.2 (≈ 149 µM) | > 20 | > 20 |
